Assay results as given in ChEMBL document CHEMBL1629485, “Lead identification of conformationally restricted β-lactam type combretastatin analogues: synthesis, antiproliferative activity and tubulin targeting effects” (Eur J Med Chem, 2010).

Columns and labels:
[1] = test system: MDA-MB-231; experiment: Cell cycle arrest in estrogen receptor deficient human MDA-MB-231 cells assessed as appearance of polyploidy at 10 uM after 72 hrs using propidium iodide staining by flow cytometry relative to control; format: functional
In short: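 MDA-MB-231 cells seeded at 18 × 10⁴ cells/mL and exposed to 1% (v/v) ethanol vehicle or compound at final concentrations (10 nM, 100 nM, 10 µM at all times; 1 µM also at 24 and 72 h). Cells harvested after 24, 48 or 72 h and treated with RNase A and propidium iodide for at least 30 min at 37 °C. 10,000 cells read at 488 nm by flow cytometry. Percent cells per phase reported, including polyploid; mean ± SD of three experiments.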

[2] = test system: MDA-MB-231; experiment: Cell cycle arrest in estrogen receptor deficient human MDA-MB-231 cells assessed as accumulation at sub-G1 phase at 100 nM after 48 hrs using propidium iodide staining by flow cytometry relative to control; format: functional
In short: (§1)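 MDA-MB-231 cells in DMEM with 10% FBS and 2 mM L-glutamine, seeded at 18 × 10⁴ cells/mL. Exposed to test agent at the stated final concentration, or to 1% (v/v) ethanol vehicle, for 24, 48 or 72 h. Harvested by scraping and centrifugation, then RNase A treatment and propidium iodide DNA staining for at least 30 min at 37 °C. 10,000 cells per sample read at 488 nm by flow cytometry; mean ± SD of three experiments.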

[3] = test system: MDA-MB-231; experiment: Cell cycle arrest in estrogen receptor deficient human MDA-MB-231 cells assessed as accumulation at G2/M phase at 10 nM after 72 hrs using propidium iodide staining by flow cytometry relative to control; format: functional; in short: as §1
[4] = test system: MDA-MB-231; experiment: Cell cycle arrest in estrogen receptor deficient human MDA-MB-231 cells assessed as accumulation at sub-G1 phase at 10 uM after 48 hrs using propidium iodide staining by flow cytometry relative to control; format: functional; in short: as §1
[5] = test system: MDA-MB-231; experiment: Cell cycle arrest in estrogen receptor deficient human MDA-MB-231 cells assessed as accumulation at G1 phase at 10 uM after 72 hrs using propidium iodide staining by flow cytometry relative to control; format: functional; in short: as §1
[6] = test system: MDA-MB-231; experiment: Cell cycle arrest in estrogen receptor deficient human MDA-MB-231 cells assessed as accumulation at G2/M phase at 100 nM after 24 hrs using propidium iodide staining by flow cytometry relative to control; format: functional; in short: as §1
[7] = test system: MDA-MB-231; experiment: Cell cycle arrest in estrogen receptor deficient human MDA-MB-231 cells assessed as accumulation at S phase at 100 nM after 48 hrs using propidium iodide staining by flow cytometry relative to control; format: functional; in short: as §1
[8] = test system: MDA-MB-231; experiment: Cell cycle arrest in estrogen receptor deficient human MDA-MB-231 cells assessed as accumulation at G1 phase at 10 nM after 24 hrs using propidium iodide staining by flow cytometry relative to control; format: functional; in short: as §1
[9] = test system: MDA-MB-231; experiment: Cell cycle arrest in estrogen receptor deficient human MDA-MB-231 cells assessed as appearance of polyploidy at 10 nM after 24 hrs using propidium iodide staining by flow cytometry relative to control; format: functional; in short: as §1
[10] = test system: MDA-MB-231; experiment: Cytotoxicity against estrogen receptor deficient human MDA-MB-231 cells assessed as LDH release at 10 uM; format: functional
In short: (§2)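 After compound treatment, LDH was measured with a commercial LDH kit. Result is % cell lysis at 10 μM compound.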

[11] = test system: MDA-MB-231; experiment: Cell cycle arrest in estrogen receptor deficient human MDA-MB-231 cells assessed as accumulation at sub-G1 phase at 10 nM after 24 hrs using propidium iodide staining by flow cytometry relative to control; format: functional; in short: as §1
[12] = test system: MDA-MB-231; experiment: Cell cycle arrest in estrogen receptor deficient human MDA-MB-231 cells assessed as accumulation at G2/M phase at 10 uM after 48 hrs using propidium iodide staining by flow cytometry relative to control; format: functional; in short: as §1
[13] = test system: MDA-MB-231; experiment: Cell cycle arrest in estrogen receptor deficient human MDA-MB-231 cells assessed as accumulation at sub-G1 phase at 100 nM after 24 hrs using propidium iodide staining by flow cytometry relative to control; format: functional; in short: as §1
[14] = test system: MDA-MB-231; experiment: Cell cycle arrest in estrogen receptor deficient human MDA-MB-231 cells assessed as accumulation at S phase at 10 uM after 72 hrs using propidium iodide staining by flow cytometry relative to control; format: functional; in short: as §1
[15] = test system: MCF7; experiment: Antiproliferative activity against human MCF7 cells expressing estrogen receptor after 72 hrs by MTT assay; format: functional, cell-based; details: MCF7, 72 h
[16] = test system: MDA-MB-231; experiment: Cell cycle arrest in estrogen receptor deficient human MDA-MB-231 cells assessed as accumulation at G2/M phase at 10 uM after 24 hrs using propidium iodide staining by flow cytometry relative to control; format: functional; in short: as §1
[17] = test system: MDA-MB-231; experiment: Cell cycle arrest in estrogen receptor deficient human MDA-MB-231 cells assessed as appearance of polyploidy at 10 uM after 24 hrs using propidium iodide staining by flow cytometry relative to control; format: functional; in short: as §1
[18] = test system: MCF7; experiment: Cytotoxicity against human MCF7 cells expressing estrogen receptor assessed as LDH release at 10 uM; format: functional; in short: as §2
[19] = test system: MDA-MB-231; experiment: Cell cycle arrest in estrogen receptor deficient human MDA-MB-231 cells assessed as accumulation at S phase at 1 uM after 72 hrs using propidium iodide staining by flow cytometry relative to control; format: functional; in short: as §1
[20] = test system: MDA-MB-231; experiment: Cell cycle arrest in estrogen receptor deficient human MDA-MB-231 cells assessed as accumulation at S phase at 100 nM after 72 hrs using propidium iodide staining by flow cytometry relative to control; format: functional; in short: as §1
[21] = test system: MDA-MB-231; experiment: Cell cycle arrest in estrogen receptor deficient human MDA-MB-231 cells assessed as accumulation at G2/M phase at 100 nM after 48 hrs using propidium iodide staining by flow cytometry relative to control; format: functional; in short: as §1
[22] = test system: MDA-MB-231; experiment: Cell cycle arrest in estrogen receptor deficient human MDA-MB-231 cells assessed as accumulation at S phase at 1 uM after 24 hrs using propidium iodide staining by flow cytometry relative to control; format: functional; in short: as §1
[23] = test system: MDA-MB-231; experiment: Cell cycle arrest in estrogen receptor deficient human MDA-MB-231 cells assessed as accumulation at sub-G1 phase at 10 nM after 48 hrs using propidium iodide staining by flow cytometry relative to control; format: functional; in short: as §1
[24] = test system: MDA-MB-231; experiment: Cell cycle arrest in estrogen receptor deficient human MDA-MB-231 cells assessed as accumulation at sub-G1 phase at 10 nM after 72 hrs using propidium iodide staining by flow cytometry relative to control; format: functional; in short: as §1
[25] = test system: MDA-MB-231; experiment: Cell cycle arrest in estrogen receptor deficient human MDA-MB-231 cells assessed as accumulation at G1 phase at 100 nM after 48 hrs using propidium iodide staining by flow cytometry relative to control; format: functional; in short: as §1
[26] = test system: MDA-MB-231; experiment: Cell cycle arrest in estrogen receptor deficient human MDA-MB-231 cells assessed as accumulation at G1 phase at 1 uM after 72 hrs using propidium iodide staining by flow cytometry relative to control; format: functional; in short: as §1
[27] = test system: MDA-MB-231; experiment: Antiproliferative activity against estrogen receptor deficient human MDA-MB-231 cells after 72 hrs by MTT assay; format: functional, cell-based; details: MDA-MB-231, 72 h
In short: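 MCF-7 grown in Eagle's MEM with 10% FBS, 2 mM L-glutamine, penicillin/streptomycin and 1% non-essential amino acids; MDA-MB-231 grown in DMEM with 10% FBS, 2 mM L-glutamine and penicillin/streptomycin. Seeded at 2.5 × 10⁴ cells/mL, 24 h at 37 °C. Ethanol-stock compound, 1 nM–100 μM, 72 h, ethanol 1% v/v vehicle. MTT at 1 mg/mL final, 2 h dark, 37 °C, DMSO solubilised. Viability vs untreated control. IC50 is mean of three experiments in triplicate.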

[28] = test system: MDA-MB-231; experiment: Cell cycle arrest in estrogen receptor deficient human MDA-MB-231 cells assessed as accumulation at sub-G1 phase at 100 nM after 72 hrs using propidium iodide staining by flow cytometry relative to control; format: functional; in short: as §1

**Q.** Which results are given for COc1ccc(C2CC(=O)N2c2cc(OC)c(OC)c(OC)c2)cc1O (stereo not drawn)?
**A.** Activity [1]: 3.38%; Activity [2]: 37.5%; Activity [3]: 17.68%; Activity [4]: 51.27%; Activity [5]: 17.14%; Activity [6]: 59.43%; Activity [7]: 8.9%; Activity [8]: 48.33%; Activity [9]: 2.84%; Activity [10]: 16%; Activity [11]: 3.72%; Activity [12]: 27.25%; Activity [13]: 4.88%; Activity [14]: 9.66%; IC50 [15]: 17 nM; Activity [16]: 55.36%; Activity [17]: 3.85%; Activity [18]: 9%; Activity [19]: 7.76%; Activity [20]: 5.34%; Activity [21]: 36.42%; Activity [22]: 6.01%; Activity [23]: 11.57%; Activity [24]: 15.25%; Activity [25]: 10.76%; Activity [26]: 14.29%; IC50 [27]: 54 nM; Activity [28]: 63.1%
